According to ChEMBL document CHEMBL3259678 (ACS Med Chem Lett, 2014):
The source made the active and inactive calls. The rule behind the calls is not given here.

Assays:
[1] = molecular target: T1, Proteasome subunit beta type-8 (Homo sapiens, UniProt P28062); experiment: (§1) Inhibition of immunoproteasome-20S subunit beta5i in human PBMC assessed as substrate hydrolysis using suc-LLVY-AMC as substrate measured for 120 mins by fluorescence analysis
T1 sequence (P28062 whole entry): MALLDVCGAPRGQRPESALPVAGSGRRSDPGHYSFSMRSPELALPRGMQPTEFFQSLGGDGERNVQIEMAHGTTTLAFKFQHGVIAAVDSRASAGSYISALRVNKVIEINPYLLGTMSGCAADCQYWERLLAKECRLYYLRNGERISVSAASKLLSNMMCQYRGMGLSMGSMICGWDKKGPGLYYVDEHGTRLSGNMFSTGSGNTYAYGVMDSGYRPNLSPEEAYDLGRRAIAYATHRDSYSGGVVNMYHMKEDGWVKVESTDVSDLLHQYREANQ

[2] = molecular target: T2, Proteasome subunit beta type-8 (Homo sapiens) (UniProt P28062); experiment: as §1
T2 sequence (whole entry): T1 sequence (P28062 whole entry)

Homo sapiens [3] = organism: Homo sapiens; experiment: Ratio of Kinact/Ki for immunoproteasome-20S subunit beta5i in human PBMC to Kinact/Ki for constitutive proteasome 20S subunit beta5c in human RBC
Homo sapiens [4] = organism: Homo sapiens; experiment: Inhibition of constitutive proteasome 20S subunit beta5c in human RBC assessed as substrate hydrolysis using suc-LLVY-AMC as substrate measured for 120 mins by fluorescence analysis
[5] = molecular target: T2, Proteasome subunit beta type-8 (Homo sapiens); experiment: Ratio of Kinact to Ki for immunoproteasome-20S subunit beta5i in human PBMC using suc-LLVY-AMC as substrate measured for 120 mins by fluorescence analysis
Method in brief: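 Progress curves of hu i-20S suc-LLVY-AMC hydrolysis recorded at several inhibitor concentrations. kobs for each curve fitted to equation I. kobs plotted against inhibitor concentration and fitted hyperbolically (two-step mechanism) to give kinact/KI.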

[6] = molecular target: T2, Proteasome subunit beta type-8 (Homo sapiens); experiment: Inhibition of immunoproteasome-20S subunit beta5i in human PBMC assessed as substrate hydrolysis using suc-LLVY-AMC as substrate by fluorescence analysis; settings: TDE = time-dependent effect
Method in brief: (§2)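 Purified human i-20S preincubated with inhibitor for 15 min before suc-LLVY-AMC was added; inhibitor ranged from 9.8 nM to 100 μM. AMC fluorescence release read. IC50 from the concentration–response; where β2i/β1i inhibition exceeded 80% at 100 μM, IC50 was also determined.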

[7] = molecular target: T2, Proteasome subunit beta type-8 (Homo sapiens); settings: 1 nM
[8] = molecular target: T2, Proteasome subunit beta type-8 (Homo sapiens); settings: 10 to 100 nM
[9] = molecular target: T2, Proteasome subunit beta type-8 (Homo sapiens); experiment: Inhibition of immunoproteasome 20S subunit beta5i in human Karpas 1106p cells assessed as accumulation of polyubiquitinylated proteins at 2.5 to 25 uM after 4 hrs by western blot analysis; assay type: cell-based
Method in brief: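 Karpas 1106p cells treated with inhibitor at the indicated concentrations for 4 h at 37 °C. Polyubiquitinated proteins then detected by Western blot.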

[10] = molecular target: T2, Proteasome subunit beta type-8 (Homo sapiens); experiment: Inhibition of immunoproteasome 20S subunit beta5i in human Karpas 1106p cell extract at 100 uM
Method in brief: (§3)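 Cell-free extracts of Karpas 1106p cells incubated with inhibitor at various concentrations. β5i activity in the lysate then measured; reported as percent inhibition at each concentration.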

[11] = Half life of the compound in RPMI medium at 75 uM by UPLC/MS analysis; assay type: physicochemical
Method in brief: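 Stability measured in tissue culture medium; reported as t1/2 in minutes.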

26S proteasome = experiment: Inhibition of chymotrypsin-like activity of 26S proteasome in intact human Karpas 1106p cells assessed as substrate hydrolysis using Suc-LLVY-(D)-aminoluciferin as substrate after 3 hrs by cell-based Proteasome-Glo assay
Method in brief: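 Intact Karpas 1106p cells, a human lymphoma line that expresses i-20S constitutively without IFN-γ or TNF-α stimulation. 26S proteasome activity read by cell-based Proteasome-Glo luminescence over a range of inhibitor concentrations. EC50 derived from the dose–response.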

[12] = molecular target: T2, Proteasome subunit beta type-8 (Homo sapiens); experiment: Inhibition of immunoproteasome 20S subunit beta5i in human Karpas 1106p cell extract at 1 uM; method in brief: as §3
[13] = molecular target: T2, Proteasome subunit beta type-8 (Homo sapiens); experiment: Inhibition of immunoproteasome 20S subunit beta5i in human Karpas 1106p cell extract at 10 uM; method in brief: as §3
[14] = molecular target: T1, Proteasome subunit beta type-8; experiment: Inhibition of immunoproteasome-20S subunit beta5i in human PBMC assessed as substrate hydrolysis using suc-LLVY-AMC as substrate preincubated for 15 mins prior to substrate challenge measured for 120 mins by fluorescence analysis; method in brief: as §2

| Ki [1] [µM] | Kinact [2] [s⁻¹] | Ratio (Homo sapiens [3]) | Ratio (Homo sapiens [4]) [M⁻¹ s⁻¹] | Ratio [5] [M⁻¹ s⁻¹] | inhibition [6] | inhibition [7] [%] | inhibition [8] [%] | inhibition [9] | inhibition [10] | half-life at 75 µM [11] [h] | EC50 (26S proteasome) [µM] | inhibition [12] [%] | inhibition [13] [%] | IC50 [14] [µM] | SMILES |
| --- | --- | --- | --- | --- | --- | --- | --- | --- | --- | --- | --- | --- | --- | --- | --- |
| 1.1 | 0.00026 | 1730 | 0.13 | 225 | tde | – | – | – | – | – | – | – | – | – | O=c1oc(-c2ccc3[nH]ccc3c2)ns1 |
| 1.7 | 0.00042 | 171 | 1.4 | 239 | tde | – | – | – | – | – | – | – | – | – | O=c1oc(-c2cc(O)c(O)c(O)c2)ns1 |
| 2 | 0.00025 | 645 | 0.2 | 129 | – | – | – | – | – | – | – | – | – | – | O=c1oc(-c2ccccn2)ns1 |
| – | – | 1.5 | 13.2 | 20 | – | – | – | – | – | – | – | – | – | – | O=c1oc(-c2cccc(F)c2)ns1 |
| 0.42 | 0.00038 | 89 | 10.3 | 913 | tde | – | – | – | – | – | – | – | – | – | O=c1oc(-c2cccc([N+](=O)[O-])c2)ns1 |
| – | – | 26 | 3.2 | 83 | – | – | – | Active | Active | 1.36 | 4.2 | 60 | > 90 | – | CC(=O)Nc1cccc(-c2nsc(=O)o2)c1 |
| 0.76 | 0.00077 | 100 | 10.1 | 1010 | – | – | – | – | – | – | – | – | – | 0.22 | Cc1sc(-c2nsc(=O)o2)cc1[N+](=O)[O-] |

The remaining lines, values behind:

| SMILES | Ki [1] [µM] | Kinact [2] [s⁻¹] | Ratio (Homo sapiens [3]) | Ratio (Homo sapiens [4]) [M⁻¹ s⁻¹] | Ratio [5] [M⁻¹ s⁻¹] | inhibition [6] | inhibition [7] [%] | inhibition [8] [%] | inhibition [9] | inhibition [10] | half-life at 75 µM [11] [h] | EC50 (26S proteasome) [µM] | inhibition [12] [%] | inhibition [13] [%] | IC50 [14] [µM] |
| --- | --- | --- | --- | --- | --- | --- | --- | --- | --- | --- | --- | --- | --- | --- | --- |
| CC(C)(C)OC(=O)Nc1ccc(-c2nsc(=O)o2)cc1 | 1.1 | 0.00037 | 142 | 2.4 | 341 | – | – | – | – | – | – | – | – | – | – |
| CC(=O)N[C@@H](Cc1ccccc1)C(=O)Nc1ccc(-c2nsc(=O)o2)cc1 | 0.52 | 0.0001 | 1490 | 0.13 | 193 | tde | – | – | – | – | – | – | – | – | – |
| O=c1oc(-c2ccccc2C(F)(F)F)ns1 | 1.8 | 0.00033 | 117 | 1.6 | 187 | tde | – | – | – | – | – | – | – | – | – |
| [N-]=[N+]=Nc1ccc(-c2nsc(=O)o2)cc1 | 3.5 | 0.00092 | 11 | 23.7 | 263 | tde | – | – | – | – | – | – | – | – | – |
| O=c1oc(-c2cccc(CN3CCOCC3)c2)ns1 | 1.2 | 0.00026 | 93 | 2.3 | 214 | tde | – | – | – | – | – | – | – | – | – |
| O=c1oc(-c2ccccc2)ns1 | 7.9 | 0.00093 | 8 | 14.8 | 118 | tde | – | – | – | – | – | – | – | – | – |
| CC(C)C[C@H](NC(=O)[C@H](Cc1ccccc1)NC(=O)c1cnccn1)B(O)O | – | – | – | – | – | – | 58 | 90 | – | – | – | – | – | – | – |
| CC(=O)N[C@H](Cc1ccccc1)C(=O)Nc1ccc(-c2nsc(=O)o2)cc1 | 3.5 | 0.00053 | 215 | 0.7 | 151 | – | – | – | Active | Active | 0.878 | 15.4 | 40 | 65 | – |
| O=c1oc(-c2cccc(-c3ccccc3)c2)ns1 | 6 | 0.001 | 420 | 0.4 | 168 | tde | – | – | – | – | – | – | – | – | – |
| O=c1oc(-c2ccc(-c3ccccc3)cc2)ns1 | 1.4 | 0.00154 | 4750 | 0.23 | 1090 | – | – | – | – | – | – | – | – | – | – |
| CC(=O)N[C@H](Cc1ccccc1)C(=O)Nc1cccc(-c2nsc(=O)o2)c1 | – | – | 19 | 0.34 | 6.6 | – | – | – | – | – | – | – | – | – | – |
